# Measurements taken from ChEMBL document CHEMBL3808283, “Biological Characterization and in Vivo Assessment of the Activity of a New Synthetic Macrocyclic Antifungal Compound” (J Med Chem, 2016).
# Calls of active or inactive are those of the source. The calls are words filed in the database; no cut-off is given here.
# Tests used:
# Candida albicans [1] = experiment: Upregulation of RTA2 gene expression in Candida albicans SC5314 at 3 uM after 45 mins by microarray method relative to control; assay type: functional
# In short: (§1)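 Log-phase C. albicans SC5314 in liquid YEPD exposed to 3 µM final for 15 or 45 min; untreated controls taken at the same time points. Three biological replicates. RNA extracted by glass-bead/phenol-chloroform method and integrity checked. One-color Cy3-labeled cRNA (600 ng) hybridized 17 h at 65 °C to 8 × 15K arrays. Expression expressed as fold change versus control.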
# Pichia kudriavzevii [2] = experiment: Fungicidal activity against Candida krusei ATCC 14243 assessed as reduction in CFU at 80 uM measured at 24 hrs by time kill assay relative to control; assay type: functional; details: ATCC 14243, 24 h
# In short: (§2)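 EUCAST broth microdilution at 37 °C. From wells at MIC, 2×, 4× and 8× MIC, 10 µL aliquots were taken, serially 10-fold diluted in saline and plated on Sabouraud dextrose agar. Plates were incubated at 37 °C for 24/48 h, and 48 h for Cryptococcus and Geotrichum. Done in duplicate, detection limit 10 CFU/mL. A drop of at least 3 Log10 CFU/mL from the initial inoculum in 24 h counts as fungicidal; a smaller drop counts as fungistatic.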
# Candida tropicalis [3] = experiment: Antifungal activity against Candida tropicalis 86E measured at 48 hrs by broth dilution assay; assay type: functional
# In short: (§3)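 EUCAST broth microdilution, including the update for non-fermenting yeasts (Cryptococcus, Geotrichum), on clinical and reference yeast isolates. Incubated at 37 °C and read at 24, 48 and 72 h. MIC taken as the lowest concentration with no visible growth. For Cryptococcus and Geotrichum, MICs were read only once growth was visible in the control row.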
# Candida albicans [4] = experiment: Upregulation of PDR16 gene expression in Candida albicans SC5314 at 3 uM after 15 mins by microarray method relative to control; assay type: functional; in short: as §1
# Candida albicans [5] = experiment: Upregulation of orf19.1887 gene expression in Candida albicans SC5314 at 3 uM after 15 mins by microarray method relative to control; assay type: functional
# In short: (§4)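 Log-phase cultures in liquid YEPD were exposed to 3 µM compound (final) for 15 or 45 min, with untreated controls sampled at the same times, in three biological replicates. Total RNA was extracted by glass-bead/phenol-chloroform disruption and integrity-checked. One-color Cy3-labelled cRNA (600 ng) was hybridized for 17 h at 65 °C to 8 × 15K arrays, and fold change was taken versus control.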
# Candida albicans [6] = experiment: Antifungal activity against Candida albicans 15T measured at 72 hrs by broth dilution assay; assay type: functional; in short: as §3
# Candida parapsilosis [7] = experiment: Ratio of MIC at 24 hrs to MIC at 48 hrs for Candida parapsilosis 81E; assay type: functional
# In short: (§5)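 MICs by EUCAST broth microdilution, with the update for non-fermenting yeasts, incubated at 37 °C. Read at 24, 48 and 72 h as the lowest concentration preventing visible growth.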
# Candida albicans [8] = experiment: Antifungal activity against Candida albicans 4T up to 96 hrs by broth dilution assay; assay type: functional, organism-based
# Candida albicans [9] = experiment: Antifungal activity against fluconazole-susceptible Candida albicans ATCC 90028 in immunocompetent Balb/c mouse candidiasis model assessed as reduction in CFU count in kidney at 20 to 40 mg/kg/day, ip regime measured on day 7 post infection; assay type: functional, organism-based
# In short: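 Immunocompetent BALB/c mice, 10 per strain group, injected in the lateral tail vein with 7 × 10^4 CFU of C. albicans in 200 µL sterile saline. Compound given ip daily, 100 µL of 0.1 mg/mL in DMSO/PEG 400 2:1; fluconazole control ip at 8 mg/kg/day. On day 7, spleen and kidneys were excised, weighed and homogenized in saline, then plated on YPD agar for 2 days at 30 °C. Read-out CFU/g; Wilcoxon rank-sum test, P<0.05.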
# Candida albicans [10] = experiment: Upregulation of CDR2 gene expression in Candida albicans SC5314 at 3 uM after 15 mins by microarray method relative to control; assay type: functional; in short: as §1
# Candida tropicalis [11] = experiment: Antifungal activity against Candida tropicalis 86E measured at 24 hrs by broth dilution assay; assay type: functional; in short: as §3
# Magnusiomyces capitatus = experiment: Antifungal activity against Geotrichum capitatum measured at 72 hrs by broth dilution assay; assay type: functional; in short: as §3
# Candida albicans [12] = experiment: Upregulation of TAC1 gene expression in Candida albicans SC5314 at 3 uM after 15 mins by microarray method relative to control; assay type: functional; in short: as §1
# Candida albicans [13] = experiment: Upregulation of CDR2 gene expression in Candida albicans SC5314 at 3 uM after 45 mins by microarray method relative to control; assay type: functional; in short: as §1
# Candida albicans [14] = experiment: Upregulation of ERG2 gene expression in Candida albicans SC5314 at 3 uM after 15 mins by microarray method relative to control; assay type: functional; in short: as §1
# Candida albicans [15] = experiment: Upregulation of orf19.7336 gene expression in Candida albicans SC5314 at 3 uM after 45 mins by microarray method relative to control; assay type: functional; in short: as §4
# Candida albicans [16] = experiment: Antifungal activity against wild type Candida albicans CAF2-1 at 10 uM by serial dilution assay; assay type: functional, organism-based
# Candida albicans [17] = experiment: Fungicidal activity against Candida albicans ATCC 60193 at 5 uM up to 24 hrs by time kill assay relative to control; assay type: functional; in short: as §2
# Cryptococcus neoformans = experiment: Antifungal activity against Cryptococcus neoformans measured at 72 hrs by broth dilution assay; assay type: functional; in short: as §3
# Candida parapsilosis [18] = experiment: Antifungal activity against Candida parapsilosis 64E measured at 24 hrs by broth dilution assay; assay type: functional; details: Lodderomyces parapsilosis; in short: as §3
# Nakaseomyces glabratus = experiment: Antifungal activity against Candida glabrata 70 measured at 72 hrs by broth dilution assay; assay type: functional; details: Nakaseomyces glabratus, 70, 72 h; in short: as §3
# Candida albicans [19] = experiment: Antifungal activity against Candida albicans 4T measured at 24 hrs by broth dilution assay; assay type: functional; in short: as §3
# Pichia kudriavzevii [20] = experiment: Antifungal activity against Candida krusei 193T measured at 72 hrs by broth dilution assay; assay type: functional; in short: as §3
# Candida albicans [21] = experiment: Antifungal activity against Candida albicans ATCC 60193 measured at 48 hrs by broth dilution assay; assay type: functional; details: ATCC 60193, 48 h; in short: as §3
# Candida albicans [22] = experiment: Antifungal activity against Candida albicans 53T measured at 72 hrs by broth dilution assay; assay type: functional; in short: as §3
# Candida albicans [23] = experiment: Antifungal activity against Candida albicans 53T up to 96 hrs by broth dilution assay; assay type: functional, organism-based
# Candida albicans [24] = experiment: Upregulation of orf19.3378 gene expression in Candida albicans SC5314 at 3 uM after 15 mins by microarray method relative to control; assay type: functional; in short: as §4
# Candida albicans [25] = experiment: Upregulation of orf19.7336 gene expression in Candida albicans SC5314 at 3 uM after 15 mins by microarray method relative to control; assay type: functional; in short: as §4
# Candida albicans [26] = experiment: Upregulation of orf19.1438 gene expression in Candida albicans SC5314 at 3 uM after 45 mins by microarray method relative to control; assay type: functional; in short: as §1
# Pichia kudriavzevii [27] = experiment: Antifungal activity against Candida krusei ATCC 14243 measured at 72 hrs by broth dilution assay; assay type: functional; details: ATCC 14243, 72 h; in short: as §3
# Candida parapsilosis [28] = experiment: Ratio of MIC at 24 hrs to MIC at 48 hrs for Candida parapsilosis 64E; assay type: functional; in short: as §5
# Candida albicans [29] = experiment: Upregulation of RTA2 gene expression in Candida albicans SC5314 at 3 uM after 15 mins by microarray method relative to control; assay type: functional; in short: as §1
# Candida albicans [30] = experiment: Upregulation of orf19.2726 gene expression in Candida albicans SC5314 at 3 uM after 45 mins by microarray method relative to control; assay type: functional; in short: as §4
# Candida albicans [31] = experiment: Upregulation of ERG2 gene expression in Candida albicans SC5314 at 3 uM after 45 mins by microarray method relative to control; assay type: functional; in short: as §1
compound,measurement,setting,value
C/C=C/CNC(=N)NCCCCCCCCN1CCCCCCCCNC(=N)NC1=O,fold change (FC),Candida albicans [1],2.93
same,inhibition at 80 µM,Pichia kudriavzevii [2],99.9%
same,MIC,Candida tropicalis [3],5 µM
same,fold change (FC),Candida albicans [4],4.43
same,fold change (FC),Candida albicans [5],2.19
same,MIC,Candida albicans [6],5 µM
same,Ratio,Candida parapsilosis [7],2
same,Activity,Candida albicans [8],Active
same,Activity,Candida albicans [9],Active
same,fold change (FC),Candida albicans [10],71.84
same,MIC,Candida tropicalis [11],2.5 µM
same,MIC,Magnusiomyces capitatus,10 µM
same,fold change (FC),Candida albicans [12],2.79
same,fold change (FC),Candida albicans [13],134.38
same,fold change (FC),Candida albicans [14],2.61
same,fold change (FC),Candida albicans [15],3.49
same,Activity,Candida albicans [16],Active
same,Activity,Candida albicans [17],99.9%
same,MIC,Cryptococcus neoformans,20 µM
same,MIC,Candida parapsilosis [18],20 µM
same,MIC,Nakaseomyces glabratus,> 80 µM
same,MIC,Candida albicans [19],5 µM
same,MIC,Pichia kudriavzevii [20],80 µM
same,MIC,Candida albicans [21],5 µM
same,MIC,Candida albicans [22],5 µM
same,Activity,Candida albicans [23],Active
same,fold change (FC),Candida albicans [24],5.32
same,fold change (FC),Candida albicans [25],2.8
same,fold change (FC),Candida albicans [26],17.28
same,MIC,Pichia kudriavzevii [27],80 µM
same,Ratio,Candida parapsilosis [28],2
same,fold change (FC),Candida albicans [29],3.07
same,fold change (FC),Candida albicans [30],6.56
same,fold change (FC),Candida albicans [31],2.83
